Results published in ChEMBL document CHEMBL1152968, “Phenylethanoid and lignan glycosides from polar extracts of Lantana, a genus of verbenaceous plants widely used in traditional herbal therapies” (J Nat Prod, 2009).
Activity calls are given as the source filed them.

What was measured:
Format in all cases: functional, cell-based
K562 = test: Cytotoxicity against human K562 cells at 10 uM after 48 hrs by fluorescent microplate assay
Procedure, shortened: (§1)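 Cells were seeded in 96-well plates in RPMI 1640 with 10% fetal calf serum and 10 units/mL penicillin-streptomycin. They were then cultured 24 h at 37 °C in humidified 5% CO2 before treatment. Compounds were added dissolved in DMSO, and the read-out was cell viability.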

KG-1 = test: Cytotoxicity against human KG1 cells at 10 uM after 48 hrs by fluorescent microplate assay; procedure, shortened: as §1
CCRF-CEM = test: Cytotoxicity against human CEM cells at 10 uM after 48 hrs by fluorescent microplate assay; procedure, shortened: as §1
NCI-H929 = test: Cytotoxicity against human NCI-H929 cells at 10 uM after 48 hrs by fluorescent microplate assay; procedure, shortened: as §1
U-266 = test: Cytotoxicity against human U266 cells at 10 uM after 48 hrs by fluorescent microplate assay; procedure, shortened: as §1
HL-60 = test: Cytotoxicity against human HL60 cells at 10 uM after 48 hrs by fluorescent microplate assay; procedure, shortened: as §1
Jurkat = test: Cytotoxicity against human Jurkat cells at 10 uM after 48 hrs by fluorescent microplate assay; procedure, shortened: as §1
U-937 = test: Cytotoxicity against human U937 cells at 10 uM after 48 hrs by fluorescent microplate assay; procedure, shortened: as §1

Measured: Activity

COc1cc([C@H]2Oc3c(OC)cc([C@H](O)[C@H](O)CO[C@@H]4O[C@H](CO)[C@@H](O)[C@H](O)[C@H]4O)cc3[C@@H]2CO)ccc1O
inactive: all assays above

O=C(/C=C/c1ccc(O)c(O)c1)O[C@H]1[C@H](O[C@@H]2OC[C@](O)(CO)[C@H]2O)[C@@H](O)[C@H](OCCc2ccc(O)c(O)c2)O[C@@H]1CO[C@@H]1OC[C@H](O[C@@H]2OC[C@](O)(CO)[C@H]2O)[C@H](O)[C@H]1O
inactive: all assays above
